Measurements reported in ChEMBL document CHEMBL1156517, “Targeting thyroid hormone receptor-beta agonists to the liver reduces cholesterol and triglycerides and improves the therapeutic index” (Proc Natl Acad Sci U S A, 2007).
Calls of active or inactive are those of the source. No cut-off for these calls is given here.

Legend:
Mus musculus [1] = experiment: Decrease in liver weight in po dosed diet-induced obese C57BL/6 mouse after 14 days; format: functional; design: scale not given: the % may be the effect or the level left
Outline: (§1)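 DIO mice were male C57BL/6 fed a 60%-fat (by kcal) diet from about 4 weeks of age for about 170 days. They were grouped (n = 8) to match cholesterol and body weight. Dosing was oral, once daily for 2 weeks, in 0.5% CMC/1% Lutrol F68. At kill, blood was taken by cardiac puncture for plasma TGs. The liver was removed and weighed, and hepatic TGs were measured.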

Mus musculus [2] = experiment: Increase in heart weight in po dosed diet-induced obese C57BL/6 mouse; format: functional, organism-based
Mus musculus [3] = experiment: Reduction in blood glucose level in po dosed diet-induced obese C57BL/6 mouse; format: functional, organism-based
Outline: (§2)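 Male C57BL/6 mice, about 4 weeks old, fed a high-fat diet (60% kcal fat) for about 170 days. Assigned to groups (n = 8) matched for cholesterol and body weight. Dosed orally once daily in 0.5% CMC/1% Lutrol F68 for 2 weeks. Baseline blood taken by tail nick. At end, cardiac-puncture blood used for cholesterol, TGs, glucose and thyroid hormones; liver weighed and hepatic TGs measured.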

Rattus norvegicus [4] = experiment: Toxic cardiac effect in Sprague-Dawley rat assessed as increase in heart weight at 1 mg/kg/day, po; format: toxicity, organism-based; design: route oral; conditions: in vivo
Rattus norvegicus [5] = experiment: Toxicity in Sprague-Dawley rat assessed as suppression of thyroid hormone axis measured by decrease in total […]-L-thyronine level at 0.1 mg/kg, po after 7 weeks; format: organism-based; design: dose 0.1 mg/kg, route oral; conditions: in vivo, 1176 h
Mus musculus [6] = experiment: Decrease in liver triglyceride level in po dosed diet-induced obese C57BL/6 mouse after 14 days; format: functional; design: scale not given: the % may be the effect or the level left; outline: as §1
Rattus norvegicus [7] = experiment: Toxic cardiac effect in Sprague-Dawley rat assessed as increase in heart rate at 1 mg/kg/day, po; format: toxicity, organism-based; design: route oral; conditions: in vivo
Outline: (§3)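 Male SD rats (n = 6 per group) dosed daily by oral gavage for 7 days; vehicle group included. On day 7, rats anesthetized with isoflurane; catheter-tip transducer inserted into left ventricle via right carotid artery. LV pressure, LV dP/dt and heart rate (lead I ECG) recorded digitally. Systolic/diastolic aortic pressure taken by retracting catheter into proximal aorta.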

Mus musculus [8] = experiment: Effect on hepatic LDLR mRNA level in LDLR deficient C57BL/6 mouse at 0.5 mg/kg/day once daily for 7 days; format: functional
Rattus norvegicus [9] = experiment: Toxicity in Sprague-Dawley rat assessed as suppression of thyroid hormone axis measured by decrease in free 3,5,3',5'-triiodo-L-thyronine level at 0.1 mg/kg, po after 7 weeks; format: organism-based; design: dose 0.1 mg/kg, route oral; conditions: in vivo, 1176 h
Outline: (§4)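 Male SD rats (n = 5–6 per group; baseline group n = 8) given vehicle (0.5% CMC/1% Lutrol F68) or drug orally once daily. One group per cohort weighed and killed by decapitation without anesthesia after 1, 2, 4 and 7 weeks. Trunk-blood serum assayed for total/free T3 and T4; TSH by [125I] radioimmunoassay with magnetic separation. Pituitary TSHβ mRNA also measured.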

Mus musculus [10] = experiment: Decrease in cholesterol level in LDLR deficient C57BL/6 mouse at 5 mg/kg/day once daily for 7 days; format: functional, organism-based
Rattus norvegicus [11] = experiment: Toxicity in Sprague-Dawley rat assessed as suppression of thyroid hormone axis measured by decrease in free 3,5,3',5'-tetraiodo-L-thyronine level at 1 mg/kg, po after 7 weeks; format: organism-based; design: dose 1 mg/kg, route oral; conditions: in vivo, 1176 h; outline: as §4
Mus musculus [12] = experiment: Decrease in cholesterol level in LDLR deficient C57BL/6 mouse at 0.5 mg/kg/day once daily for 7 days; format: functional, organism-based
Rattus norvegicus [13] = experiment: Effect on malic enzyme mRNA expression in po dosed Sprague-Dawley rat liver; format: functional, organism-based; conditions: TDE = time-dependent effect
Outline: (§5)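 Killed 3, 8 and 24 h post-dose under 2.5% isoflurane. Pituitary and thyroid snap-frozen; liver, heart, soleus, spleen and kidney freeze-clamped. mRNA by quantitative real-time PCR, expressed as fold-change vs vehicle.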

Rattus norvegicus [14] = experiment: Effect on LDLR mRNA expression in po dosed Sprague-Dawley rat liver; format: functional, organism-based; conditions: TDE = time-dependent effect
Rattus norvegicus [15] = experiment: Effect on type 1 iodothyronine deiodinase mRNA expression in po dosed Sprague-Dawley rat liver; format: functional, organism-based; conditions: TDE = time-dependent effect; outline: as §5
Rattus norvegicus [16] = experiment: Toxic cardiac effect on Sprague-Dawley rat assessed as decrease in body weight gain at 1 mg/kg/day, po; format: toxicity, organism-based; design: route oral; scale not given: the % may be the effect or the level left; conditions: in vivo
Rattus norvegicus [17] = experiment: Toxicity in Sprague-Dawley rat assessed as suppression of thyroid hormone axis measured by assessed as decrease in total […]-L-thyronine level at 1 mg/kg, po after 7 weeks; format: organism-based; design: dose 1 mg/kg, route oral; conditions: in vivo, 1176 h; outline: as §4
Mus musculus [18] = experiment: Decrease in cholesterol level in wild-type C57BL/6 mouse at 0.5 mg/kg/day once daily for 7 days; format: functional, organism-based
Rattus norvegicus [19] = experiment: Toxic cardiac effect in Sprague-Dawley rat assessed as increase in first derivative of left ventricular pressure at 1 mg/kg/day, po; format: toxicity, organism-based, Heart left ventricle; design: route oral; conditions: in vivo; outline: as §3
Rattus norvegicus [20] = experiment: Toxic cardiac effect on Sprague-Dawley rat assessed as increase in systolic aortic pressure at >= 1 mg/kg/day, po for 7 days; format: toxicity, organism-based; design: route oral; conditions: in vivo, 168 h; outline: as §3
Rattus norvegicus [21] = experiment: Toxicity in Sprague-Dawley rat assessed as suppression of thyroid hormone axis measured by decrease in free 3,5,3',5'-triiodo-L-thyronine level at 1 mg/kg, po after 7 weeks; format: organism-based; design: dose 1 mg/kg, route oral; conditions: in vivo, 1176 h; outline: as §4
Mus musculus [22] = experiment: Reduction in total 3,5,3',5'-tetraiodo-L-thyronine level in po dosed diet-induced obese C57BL/6 mouse; format: functional, organism-based; outline: as §2
Rattus norvegicus [23] = experiment: Toxicity in Sprague-Dawley rat assessed as suppression of thyroid hormone axis measured by decrease in TSH-beta mRNA level at 1 mg/kg, po after 7 weeks; format: organism-based; design: dose 1 mg/kg, route oral; conditions: in vivo, 1176 h; outline: as §4
Mus musculus [24] = experiment: Reduction in total […]-L-thyronine level in po dosed diet-induced obese C57BL/6 mouse; format: functional, organism-based; outline: as §2
Rattus norvegicus [25] = experiment: Toxicity in Sprague-Dawley rat assessed as suppression of thyroid hormone axis measured by decrease in TSH-beta mRNA level at 0.1 mg/kg, po after 7 weeks; format: organism-based; design: dose 0.1 mg/kg, route oral; conditions: in vivo, 1176 h; outline: as §4
Rattus norvegicus [26] = experiment: Toxicity in Sprague-Dawley rat assessed as suppression of thyroid hormone axis measured by decrease in total 3,5,3',5'-tetraiodo-L-thyronine level at 0.1 mg/kg, po after 7 weeks; format: organism-based; design: dose 0.1 mg/kg, route oral; conditions: in vivo, 1176 h
Rattus norvegicus [27] = experiment: Toxicity in Sprague-Dawley rat assessed as suppression of thyroid hormone axis measured by decrease in serum TSH level at 1 mg/kg, po after 7 weeks; format: organism-based; design: dose 1 mg/kg, route oral; conditions: in vivo, 1176 h; outline: as §4
Rattus norvegicus [28] = experiment: Effect on SREBP-1c mRNA expression in po dosed Sprague-Dawley rat liver; format: functional, organism-based; conditions: TDE = time-dependent effect
Mus musculus [29] = experiment: Decrease in body weight in diet-induced obese C57BL/6 mouse at 0.03 mg/kg, po; format: functional; design: scale not given: the % may be the effect or the level left
Mus musculus [30] = experiment: Decrease in cholesterol level in wild-type C57BL/6 mouse at 5 mg/kg/day once daily for 7 days; format: functional, organism-based
Rattus norvegicus [31] = experiment: Toxicity in Sprague-Dawley rat assessed as suppression of thyroid hormone axis measured by decrease in serum TSH level at 0.1 mg/kg, po after 7 weeks; format: organism-based; design: dose 0.1 mg/kg, route oral; conditions: in vivo, 1176 h; outline: as §4
Rattus norvegicus [32] = experiment: Toxic cardiac effect on Sprague-Dawley rat assessed as increase in first derivative of left ventricular pressure at >= 1 mg/kg/day, po for 7 days; format: toxicity, organism-based, Heart left ventricle; design: route oral; conditions: in vivo, 168 h; outline: as §3
Rattus norvegicus [33] = experiment: Toxicity in Sprague-Dawley rat assessed as suppression of thyroid hormone axis measured by decrease in free 3,5,3',5'-tetraiodo-L-thyronine level at 0.1 mg/kg, po after 7 weeks; format: organism-based; design: dose 0.1 mg/kg, route oral; conditions: in vivo, 1176 h; outline: as §4
Mus musculus [34] = experiment: Reduction in plasma cholesterol level in po dosed diet-induced obese C57BL/6 mouse after 2 weeks; format: functional; design: scale not given: the % may be the effect or the level left; outline: as §2
Rattus norvegicus [35] = experiment: Toxicity in Sprague-Dawley rat assessed as suppression of thyroid hormone axis measured by decrease in total 3,5,3',5'-tetraiodo-L-thyronine level at 1 mg/kg, po after 7 weeks; format: organism-based; design: dose 1 mg/kg, route oral; conditions: in vivo, 1176 h
Mus musculus [36] = experiment: Effect on hepatic LDLR mRNA level in wild-type C57BL/6 mouse at 0.5 mg/kg/day once daily for 7 days; format: functional
Rattus norvegicus [37] = experiment: Toxic cardiac effect on Sprague-Dawley rat assessed as increase in heart rate at >= 1 mg/kg/day, po for 7 days; format: toxicity, organism-based; design: route oral; conditions: in vivo, 168 h; outline: as §3
Rattus norvegicus [38] = species: Rattus norvegicus; experiment: Reduction in plasma cholesterol level in cholesterol fed Sprague-Dawley rat; format: functional

- Activity (Rattus norvegicus [13]): tde
- Activity (Rattus norvegicus [15]): tde
Structure (SMILES): CC(C)c1cc(Oc2c(Cl)cc(CC(=O)O)cc2Cl)ccc1O
- Activity (Mus musculus [1]): 33%
- Activity (Mus musculus [2]): Active
- Activity (Mus musculus [3]): Active
- Activity (Rattus norvegicus [4]): Active
- Activity (Rattus norvegicus [5]): Active
- Activity (Mus musculus [6]): 33%
- Activity (Rattus norvegicus [7]): Active
- Activity (Mus musculus [8]): -10.6%
- Activity (Rattus norvegicus [9]): Active
- Activity (Mus musculus [10]): inactive
- Activity (Rattus norvegicus [11]): Active
- Activity (Mus musculus [12]): inactive
- Activity (Rattus norvegicus [14]): tde
- Activity (Rattus norvegicus [16]): 61%
- Activity (Rattus norvegicus [17]): Active
- Activity (Mus musculus [18]): Active
- Activity (Rattus norvegicus [19]): Active
- Activity (Rattus norvegicus [20]): Active
- Activity (Rattus norvegicus [21]): Active
- Activity (Mus musculus [22]): Active
- Activity (Rattus norvegicus [23]): Active
- Activity (Mus musculus [24]): Active
- Activity (Rattus norvegicus [25]): Active
- Activity (Rattus norvegicus [26]): Active
- Activity (Rattus norvegicus [27]): Active
- Activity (Rattus norvegicus [28]): tde
- Activity (Mus musculus [29]): 3%
- Activity (Mus musculus [30]): Active
- Activity (Rattus norvegicus [31]): Active
- Activity (Rattus norvegicus [32]): Active
- Activity (Rattus norvegicus [33]): Active
- Activity (Mus musculus [34]): 67%
- Activity (Rattus norvegicus [35]): Active
- Activity (Mus musculus [36]): -55.8%
- Activity (Rattus norvegicus [37]): Active
- ED50 (Rattus norvegicus [38]): 0.05 mg/kg
